Experimental data taken from ChEMBL document CHEMBL1154677, “Microtubule-stabilizing activity of zampanolide, a potent macrolide isolated from the Tongan marine sponge Cacospongia mycofijiensis” (J Med Chem, 2009).
Calls of active or inactive are those of the source. The calls are words filed in the database; no cut-off is given here.

Assays:
[1] = tested on: HL-60; experiment: Cytotoxicity against human HL60 cells after 48 hrs by MTT assay; type: functional, cell-based; conditions: HL-60, 48 h
Method in brief: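 HL-60 in RPMI-1640 with 10% fetal calf serum plus penicillin-streptomycin. 48 h drug exposure, growth by MTT dye reduction, IC50 from dose-response curves; n = 5 preparations.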

[2] = tested on: 1A9; experiment: Cytotoxicity against human 1A9 cells after 72 hrs by MTT assay; type: functional, cell-based; conditions: 1A9, 72 h
Method in brief: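 1A9 ovarian carcinoma in RPMI-1640 with 10% fetal calf serum, penicillin-streptomycin and 0.25 units/mL insulin. 72 h exposure, MTT dye reduction, IC50 from dose-response curves; n = 6 preparations.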

[3] = tested on: HL-60; experiment: Cytotoxicity against human HL60 cells at 2 nM after 24 hrs by Trypan blue exclusion test; type: functional, cell-based
Method in brief: (§1)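 HL-60 cells exposed to drug, then viability counted by Trypan blue dye exclusion at 24 h and 48 h; n = 2 preparations.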

[4] = tested on: HL-60; experiment: Cytotoxicity against human HL60 cells assessed as cell death at 10 nM after 48 hrs by Trypan blue exclusion test; type: functional, cell-based; method in brief: as §1
[5] = tested on: HL-60; experiment: Cytotoxicity against human HL60 cells assessed as increase in cell diameter after 48 hrs by Giemsa staining; type: functional, cell-based
Method in brief: (§2)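 HL-60 cells given 2-8 nM for 48 h, cytospun onto slides, air-dried, fixed in 100% methanol, Giemsa-stained. Cell diameter measured and compared with untreated cells.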

[6] = tested on: HL-60; experiment: Cytotoxicity against human HL60 cells assessed as increase in cell diameter at 8 nM after 48 hrs by Giemsa staining; type: functional; method in brief: as §2
[7] = tested on: HL-60; experiment: Cell cycle arrest in human HL60 cells assessed as accumulation in G2/M phase at 2 to 10 nM after 16 hrs by flow cytometry; type: functional, cell-based
Method in brief: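 HL-60 cells in RPMI-1640 with 10% fetal calf serum, exposed 16 h over 2-10 nM. Propidium iodide stain, DNA content by flow cytometry, G2/M and subdiploid fractions scored.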

[8] = tested on: 1A9; experiment: Cytotoxicity against human 1A9 cells assessed as interphase cells with microtubule bundles at 5 nM after 12 hrs by immunocytochemistry; type: functional
Method in brief: (§3)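 1A9 cells on glass coverslips attached 24 h, then dosed at 0-20 nM for 12 h. Fixed in ice-cold methanol/acetone 1:1, blocked with 5% BSA in PBST, stained with anti-α-tubulin and Alexa 488 secondary plus DAPI, viewed by confocal microscopy. Percent of interphase cells with bundles and mitotic cells with multiple asters scored; n = 3 preparations.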

[9] = tested on: 1A9; experiment: Cytotoxicity against human 1A9 cells assessed as interphase cells with microtubule bundles at 8 nM after 12 hrs by immunocytochemistry; type: functional; method in brief: as §3
[10] = tested on: 1A9; experiment: Cytotoxicity against human 1A9 cells assessed as interphase cells with microtubule bundles at 10 nM after 12 hrs by immunocytochemistry; type: functional; method in brief: as §3
[11] = tested on: 1A9; experiment: Cytotoxicity against human 1A9 cells assessed as interphase cells with microtubule bundles at 20 nM after 12 hrs by immunocytochemistry; type: functional; method in brief: as §3
[12] = tested on: 1A9; experiment: Cytotoxicity against human 1A9 cells assessed as mitotic cells with multiple asters at 5 nM after 12 hrs by immunocytochemistry; type: functional; method in brief: as §3
[13] = tested on: 1A9; experiment: Cytotoxicity against human 1A9 cells assessed as mitotic cells with multiple asters at 8 nM after 12 hrs by immunocytochemistry; type: functional; method in brief: as §3
[14] = tested on: 1A9; experiment: Cytotoxicity against human 1A9 cells assessed as mitotic cells with multiple asters at 10 nM after 12 hrs by immunocytochemistry; type: functional; method in brief: as §3
[15] = tested on: 1A9; experiment: Cytotoxicity against human 1A9 cells assessed as mitotic cells with multiple asters at 20 nM after 12 hrs by immunocytochemistry; type: functional; method in brief: as §3
[16] = molecular target: T1, Tubulin (Homo sapiens) (UniProt P68371+Q9H4B7+P0DPH7+P68366+Q13509+Q71U36+P04350+Q3ZCM7+P07437+P68363+Q9BQE3+Q6PEY2+Q13885+Q9BVA1+Q9BUF5); experiment: Induction of tubulin polymerization in human 1A9 cells after 16 hrs by Western blotting; type: cell-based
Method in brief: (§4)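 1A9 cells dosed for 16 h. Lysates split into soluble and particulate fractions at 14000g for 10 min, electrophoresed and immunoblotted for α-tubulin with Cy5 secondary. Percent polymerized = pellet band density / (soluble + pellet) by densitometry; four independent experiments.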

[17] = molecular target: T1, Tubulin (Homo sapiens); experiment: Induction of tubulin polymerization in human 1A9 cells at 100 nM after 16 hrs by Western blotting; type: cell-based; method in brief: as §4
[18] = species: Bos taurus; experiment: Induction of bovine tubulin polymerization at 10 uM after 1hr in presence of 1 mM GTP
Method in brief: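 Purified bovine brain tubulin, 2 μM, in 80 mM PIPES, 0.5 mM EGTA, 2 mM MgCl2, 1 mM GTP, pH 6.9, no MAPs. Reaction started by adding drug at 10 μM, 37 °C; ethanol 1% final in controls. A340 read every 30 s for 1 h; three experiments.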

[19] = tested on: A2780; experiment: Selectivity ratio of IC50 for p-glycoprotein overexpressing human A2780AD cells to IC50 for human A2780 cells; type: functional
Method in brief: (§5)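 A2780 parental and P-gp-overexpressing A2780AD ovarian cells in RPMI-1640 with 10% fetal calf serum and 0.25 units/mL insulin.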

[20] = tested on: A2780; experiment: Cytotoxicity against human A2780 cells by MTT cell proliferation assay; type: functional, cell-based
[21] = Cytotoxicity against p-glycoprotein overexpressing human A2780AD cells by MTT cell proliferation assay; type: functional, cell-based; conditions: A2780 ADR; method in brief: as §5

SMILES	Activity [8] [%]	Activity [10] [%]	Activity [11] [%]	Activity [12] [%]	Activity [14] [%]	Activity [15] [%]	IC50 [21] [nM]	other results
C=C1C[C@@H]2C/C=C/C(=O)C/C(C)=C\C=C\C(=O)O[C@H]([C@H](O)NC(=O)/C=C\C=C\C)C/C(C)=C/[C@H](C1)O2 [ZAMPANOLIDE]	9.6	55	74.3	4.3	51.4	57.3	7.5	IC50 [1]: 4.3 nM; IC50 [2]: 14.3 nM; Activity [3]: Active; Activity [4]: Active; Activity [5]: Dose-dependent effect; Activity [6]: 28.7 micrometer; Activity [7]: Active; Activity [9]: 28.6%; Activity [13]: 21.6%; Activity [16]: Dose-dependent effect; Activity [17]: Active; Activity [18]: Active; Ratio IC50 [19]: 1.4; IC50 [20]: 7.1 nM
CC(=O)O[C@H]1C(=O)[C@@]2(C)[C@H]([C@H](OC(=O)c3ccccc3)[C@]3(O)C[C@H](OC(=O)[C@H](O)[C@@H](NC(=O)c4ccccc4)c4ccccc4)C(C)=C1C3(C)C)[C@]1(OC(C)=O)CO[C@@H]1C[C@@H]2O [PACLITAXEL]	13.7	76.5	81.9	6.6	43.3	52.2	415	–
